Laboratory results taken from ChEMBL document CHEMBL1154411, “Determination of the primary target of a quinolone drug and the effect of quinolone resistance-conferring mutations by measuring quinolone sensitivity based on its mode of action” (Antimicrob Agents Chemother, 2007).
Calls of active or inactive are those of the source. The calls are words filed in the database; no cut-off is given here.

Tests used:
[1] = tested on: Staphylococcus aureus; assay: Induction of Staphylococcus aureus DNA topoisomerase 4-mediated negatively supercoiled Escherichia coli pBR322 DNA cleavage assessed as amount of linear DNA generated per unit amount of enzyme at 50 uM after 10 mins by gel electrophoresis
Method in brief: (§1)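 Negatively supercoiled pBR322 (300 ng) incubated with titrated topoisomerase (tetramer amounts) in 50 mM Tris-HCl pH 8, 10 mM MgCl2, 10 mM DTT, 50 μg/ml BSA, 1 mM ATP, 5 μg/ml tRNA, 10 min at 37°C, with or without 50 μM norfloxacin. Trapped by 1% SDS, then EDTA/proteinase K, extracted, and run on 1.2% agarose with ethidium bromide; activity is linear DNA per enzyme amount.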

[2] = tested on: Escherichia coli; assay: Induction of Escherichia coli DNA topoisomerase 4 ParC […] mutant-mediated negatively supercoiled Escherichia coli pBR322 DNA cleavage assessed as amount of linear DNA generated per unit amount of enzyme at 50 uM after 10 mins by gel electrophoresis; method in brief: as §1
[3] = tested on: Staphylococcus aureus; assay: Sensitivity ratio for induction of Staphylococcus aureus DNA topoisomerase 4 over DNA gyrase-mediated negatively supercoiled Escherichia coli pBR322 DNA cleavage
[4] = tested on: Staphylococcus aureus; assay: Induction of Staphylococcus aureus DNA topoisomerase 4-mediated Escherichia coli pBR322 DNA cleavage assessed as ratio of drug-induced DNA cleavage to spontaneous DNA cleavage at 50 uM after 10 mins by gel electrophoresis
Method in brief: (§2)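 Quinolone sensitivity is the ratio of specific cleavage activity with 50 μM norfloxacin to the activity without it. Both come from the same pBR322 cleavage reaction: 37°C for 10 min with 1 mM ATP, then SDS/proteinase K trapping, with linear DNA resolved on ethidium-stained 1.2% agarose gels.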

[5] = biological target: T1, DNA gyrase (Staphylococcus aureus) (UniProt P0A0K8+P20831); assay: Induction of Staphylococcus aureus DNA gyrase-mediated negatively supercoiled Escherichia coli pBR322 DNA cleavage at 50 uM after 10 mins by gel electrophoresis; assay type: protein-complex assay; method in brief: as §1
[6] = tested on: Escherichia coli; assay: Induction of Escherichia coli DNA topoisomerase 4-mediated Escherichia coli pBR322 DNA cleavage assessed as ratio of drug-induced DNA cleavage to spontaneous DNA cleavage at 50 uM after 10 mins by gel electrophoresis; method in brief: as §2
[7] = biological target: T1, DNA gyrase (Staphylococcus aureus); assay: Induction of Staphylococcus aureus DNA gyrase-mediated Escherichia coli pBR322 DNA cleavage assessed as ratio of drug-induced DNA cleavage to spontaneous DNA cleavage at 50 uM after 10 mins by gel electrophoresis; assay type: protein-complex assay; method in brief: as §2
[8] = tested on: Escherichia coli; assay: Induction of Escherichia coli DNA gyrase-mediated Escherichia coli pBR322 DNA cleavage assessed as ratio of drug-induced DNA cleavage to spontaneous DNA cleavage at 50 uM after 10 mins by gel electrophoresis; method in brief: as §2
[9] = biological target: DNA gyrase (Escherichia coli) (UniProt P0AES6+P0AES4); assay: Induction of Escherichia coli DNA gyrase-mediated negatively supercoiled Escherichia coli pBR322 DNA cleavage assessed as amount of linear DNA generated per unit amount of enzyme at 50 uM after 10 mins by gel electrophoresis; assay type: protein-complex assay; method in brief: as §1
[10] = tested on: Staphylococcus aureus; assay: Induction of Staphylococcus aureus DNA topoisomerase 4-mediated negatively supercoiled Escherichia coli pBR322 DNA cleavage at 50 uM after 10 mins by gel electrophoresis; method in brief: as §1
[11] = tested on: Escherichia coli; assay: Induction of Escherichia coli DNA topoisomerase 4-mediated negatively supercoiled Escherichia coli pBR322 DNA cleavage at 50 uM after 10 mins by gel electrophoresis; method in brief: as §1
[12] = tested on: T2, DNA topoisomerase 4 subunit A (Escherichia coli K-12), P0AFI2 [S80L]; assay: Induction of Staphylococcus aureus DNA topoisomerase 4 ParC S80L mutant-mediated Escherichia coli pBR322 DNA cleavage assessed as ratio of drug-induced DNA cleavage to spontaneous DNA cleavage at 50 uM after 10 mins by gel electrophoresis
T2 sequence (whole entry): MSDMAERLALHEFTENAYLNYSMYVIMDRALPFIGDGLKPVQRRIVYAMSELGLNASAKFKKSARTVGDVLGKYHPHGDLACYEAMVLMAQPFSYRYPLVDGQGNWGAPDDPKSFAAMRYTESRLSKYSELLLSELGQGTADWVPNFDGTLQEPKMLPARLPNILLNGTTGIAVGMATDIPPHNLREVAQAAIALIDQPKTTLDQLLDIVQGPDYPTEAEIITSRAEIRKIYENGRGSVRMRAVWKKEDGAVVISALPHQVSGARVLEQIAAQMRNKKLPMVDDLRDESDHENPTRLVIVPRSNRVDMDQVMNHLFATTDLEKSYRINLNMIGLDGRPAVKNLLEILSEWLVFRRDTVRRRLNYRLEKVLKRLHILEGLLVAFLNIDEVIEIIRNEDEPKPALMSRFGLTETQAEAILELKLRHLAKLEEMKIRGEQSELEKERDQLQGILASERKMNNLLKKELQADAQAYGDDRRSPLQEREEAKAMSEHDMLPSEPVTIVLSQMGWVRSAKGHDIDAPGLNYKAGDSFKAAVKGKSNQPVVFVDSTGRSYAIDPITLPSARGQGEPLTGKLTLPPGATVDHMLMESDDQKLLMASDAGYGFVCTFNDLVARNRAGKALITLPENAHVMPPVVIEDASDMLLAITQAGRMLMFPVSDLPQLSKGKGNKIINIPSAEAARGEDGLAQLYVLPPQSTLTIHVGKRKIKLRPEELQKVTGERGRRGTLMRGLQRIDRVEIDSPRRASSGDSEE

[13] = tested on: Escherichia coli; assay: Sensitivity ratio for induction of Escherichia coli DNA topoisomerase 4 over DNA gyrase-mediated negatively supercoiled Escherichia coli pBR322 DNA cleavage
[14] = tested on: Escherichia coli; assay: Induction of Escherichia coli DNA gyrase-mediated negatively supercoiled Escherichia coli pBR322 DNA cleavage at 50 uM after 10 mins by gel electrophoresis; method in brief: as §1
[15] = tested on: T2, DNA topoisomerase 4 subunit A (Escherichia coli K-12), P0AFI2 [S80L]; assay: (§3) Induction of Escherichia coli DNA topoisomerase 4-mediated negatively supercoiled Escherichia coli pBR322 DNA cleavage assessed as amount of linear DNA generated per unit amount of enzyme at 50 uM after 10 mins by gel electrophoresis; method in brief: as §1
[16] = tested on: Escherichia coli; assay: as §3; method in brief: as §1

T1 sequence (P0A0K8 2-644 limits assumed): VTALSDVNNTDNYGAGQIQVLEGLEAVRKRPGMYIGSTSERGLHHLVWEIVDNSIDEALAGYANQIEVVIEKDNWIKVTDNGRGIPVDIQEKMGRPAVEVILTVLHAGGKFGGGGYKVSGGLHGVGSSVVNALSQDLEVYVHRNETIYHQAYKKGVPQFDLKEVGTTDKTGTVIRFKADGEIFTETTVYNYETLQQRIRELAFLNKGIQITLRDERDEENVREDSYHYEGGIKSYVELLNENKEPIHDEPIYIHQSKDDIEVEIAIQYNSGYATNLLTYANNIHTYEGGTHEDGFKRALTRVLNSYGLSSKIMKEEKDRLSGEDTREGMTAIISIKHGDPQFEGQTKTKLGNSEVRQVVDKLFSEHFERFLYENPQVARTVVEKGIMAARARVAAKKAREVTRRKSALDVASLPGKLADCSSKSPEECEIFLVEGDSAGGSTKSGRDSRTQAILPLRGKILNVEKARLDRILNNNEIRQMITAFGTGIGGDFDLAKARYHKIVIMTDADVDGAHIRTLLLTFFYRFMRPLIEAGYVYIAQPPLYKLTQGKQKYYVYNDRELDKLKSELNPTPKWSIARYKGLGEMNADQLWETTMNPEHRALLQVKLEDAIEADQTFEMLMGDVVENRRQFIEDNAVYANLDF
T1 sequence (P20831 whole entry partner): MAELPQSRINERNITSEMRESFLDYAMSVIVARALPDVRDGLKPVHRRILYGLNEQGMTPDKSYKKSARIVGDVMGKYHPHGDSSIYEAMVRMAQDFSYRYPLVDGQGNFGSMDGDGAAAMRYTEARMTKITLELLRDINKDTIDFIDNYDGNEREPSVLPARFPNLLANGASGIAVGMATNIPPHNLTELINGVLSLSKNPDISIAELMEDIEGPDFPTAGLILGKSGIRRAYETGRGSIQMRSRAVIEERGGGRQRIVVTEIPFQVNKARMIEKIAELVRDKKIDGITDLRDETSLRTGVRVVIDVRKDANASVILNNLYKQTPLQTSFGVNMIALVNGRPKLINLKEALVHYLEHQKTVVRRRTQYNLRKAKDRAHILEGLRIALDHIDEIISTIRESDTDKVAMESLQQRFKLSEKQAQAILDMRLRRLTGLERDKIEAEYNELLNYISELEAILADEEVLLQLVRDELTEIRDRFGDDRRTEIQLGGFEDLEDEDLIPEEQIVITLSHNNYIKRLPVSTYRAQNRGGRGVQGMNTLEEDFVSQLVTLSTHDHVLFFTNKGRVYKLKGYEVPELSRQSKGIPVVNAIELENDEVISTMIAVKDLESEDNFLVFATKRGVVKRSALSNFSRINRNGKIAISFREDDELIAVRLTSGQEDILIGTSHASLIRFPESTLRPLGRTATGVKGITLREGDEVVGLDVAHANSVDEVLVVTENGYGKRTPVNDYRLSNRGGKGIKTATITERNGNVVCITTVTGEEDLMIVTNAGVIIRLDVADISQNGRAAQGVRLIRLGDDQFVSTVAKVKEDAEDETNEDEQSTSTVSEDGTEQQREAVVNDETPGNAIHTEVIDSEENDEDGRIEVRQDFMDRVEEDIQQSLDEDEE

CCn1cc(C(=O)O)c(=O)c2cc(F)c(N3CCNCC3)cc21
Activity [1]: 0.42 ng
Activity [2]: 0.17 ng
Ratio [3]: 2.5
Ratio [4]: 24.7
Activity [5]: Active
Ratio [6]: 3.79
Ratio [7]: 10
Ratio [8]: 68.4
Activity [9]: 0.39 ng
Activity [10]: Active
Activity [11]: Active
Ratio [12]: 1.96
Ratio [13]: 18
Activity [14]: Active
Activity [15]: 0.49 ng
Activity [16]: 0.53 ng
